The values below come from paper PMC8458982 (The Journal of Biological Chemistry, 2021).

The EC50 is the concentration needed to bring the measured effect to its halfway point. Read a high EC50 as weaker potency.

For one experiment, the system named is mTRPC6 mutant ^mV687L. Nature of the experiment: whole-cell patch-clamp, mTRPC6 mutant V687L. In kind it is cell-based, mouse. The conditions noted are these: ^mV687L (S3 pocket). In short, it runs like this: (§1)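 Transiently transfected HEK293 cells expressing mouse or human TRPC6 WT, or sequence-verified mouse point mutants, recorded 24–48 h post-transfection. Conventional whole-cell clamp at −60 mV and 23 °C, gap-free; test compound applied by Y-tube. Pipette: CsCl/HEPES/BAPTA, 400 nM free Ca2+, pH 7.2. Bath: NaCl-based, 2 mM CaCl2, pH 7.4. EC50 from Hill fit of concentration–current data. Mutant screen used current ratios (10/5 μM or 3/1 μM). At least 3 transfection batches.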
On the technique in general: The patch-clamp technique gives a direct electrical read-out from membranes.

Another experiment concerns the target mTRPC6 mutant ^mS685T (Mus musculus, UniProt Q61143, S685T). The experiment can be described thus: whole-cell patch-clamp, mTRPC6 mutant S685T. Type of experiment: cell-based. The following applies: ^mS685T (S3 pocket). In short, it runs like this:
as §1

The next experiment concerns the target mTRPC6 mutant ^mN701A (Mus musculus, UniProt Q61143, N701A). The experiment can be described thus: whole-cell patch-clamp, mTRPC6 mutant N701A. In kind it is cell-based. The following applies: saturated agonist. In short, it runs like this: as §1
The target in the next experiment is mTRPC6 mutant ^mY704A (Mus musculus, UniProt Q61143, Y704A). Nature of the experiment: whole-cell patch-clamp, mTRPC6 mutant Y704A. The following applies: saturated agonist. Type of experiment: cell-based. In short, it runs like this:
as §1

The target in a further experiment is T1, mTRPC6 mutant ^mE671C (Mus musculus, UniProt Q61143, E671C).
T1 sequence (Q61143 1-930 E671C): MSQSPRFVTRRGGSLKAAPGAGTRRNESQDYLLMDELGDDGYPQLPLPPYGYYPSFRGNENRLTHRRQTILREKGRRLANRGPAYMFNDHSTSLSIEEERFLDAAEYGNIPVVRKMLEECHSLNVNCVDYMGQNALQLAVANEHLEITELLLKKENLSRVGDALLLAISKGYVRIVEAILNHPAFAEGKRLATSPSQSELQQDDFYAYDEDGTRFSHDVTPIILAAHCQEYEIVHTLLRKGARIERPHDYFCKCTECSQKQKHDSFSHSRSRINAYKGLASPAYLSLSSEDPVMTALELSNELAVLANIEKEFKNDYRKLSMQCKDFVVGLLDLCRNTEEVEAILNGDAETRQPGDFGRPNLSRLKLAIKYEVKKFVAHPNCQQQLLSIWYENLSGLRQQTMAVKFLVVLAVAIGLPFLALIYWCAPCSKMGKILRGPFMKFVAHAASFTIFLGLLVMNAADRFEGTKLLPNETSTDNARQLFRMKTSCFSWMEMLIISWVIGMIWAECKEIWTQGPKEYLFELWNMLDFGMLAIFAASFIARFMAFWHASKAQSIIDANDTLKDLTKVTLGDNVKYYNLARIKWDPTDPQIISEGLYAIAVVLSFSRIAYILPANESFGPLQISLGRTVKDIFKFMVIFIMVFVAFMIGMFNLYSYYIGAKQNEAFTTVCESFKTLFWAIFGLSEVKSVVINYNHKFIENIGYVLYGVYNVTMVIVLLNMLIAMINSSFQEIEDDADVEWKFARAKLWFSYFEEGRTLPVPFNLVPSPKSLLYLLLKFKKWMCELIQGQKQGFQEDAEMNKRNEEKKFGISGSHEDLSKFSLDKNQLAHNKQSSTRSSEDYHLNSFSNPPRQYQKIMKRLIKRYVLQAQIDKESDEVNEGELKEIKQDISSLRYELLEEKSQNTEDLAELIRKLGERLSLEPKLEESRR
The experiment can be described thus: whole-cell patch-clamp, mTRPC6 mutant E671C. In kind it is cell-based. In short, it runs like this:
as §1

Another experiment concerns mTRPC6 mutant ^mR463K. The experiment can be described thus: whole-cell patch-clamp, mTRPC6 mutant R463K. Type of experiment: cell-based, mouse. The conditions noted are these: ^mR463K (S1 pocket). In short, it runs like this:
as §1

For the next experiment, the target named is hTRPC6 mutant ^hK676R (Homo sapiens, UniProt Q9Y210, K676R). Nature of the experiment: whole-cell patch-clamp, hTRPC6 mutant K676R. In kind it is cell-based.
The target of a further experiment is hTRPC6 mutant ^hE673D (Homo sapiens, UniProt Q9Y210, E673D). Nature of the experiment: whole-cell patch-clamp, hTRPC6 mutant E673D. Type of experiment: cell-based.
For a further experiment, the target named is mTRPC6^N701Q (Mus musculus, UniProt Q61143, N701Q). The experiment can be described thus: single-channel outside-out recording, mTRPC6 N701Q. Type of experiment: cell-based. The conditions noted are these: 100 μM agonist, −60 mV. In short, it runs like this: (§2)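 Excised outside-out or inside-out patches (macro-patch or single-channel) from transfected HEK293 cells, 24–48 h post-transfection, 23 °C. Polished borosilicate pipettes of 8–12 MΩ; holding potential −60 mV. Same solutions as whole-cell recordings (CsCl-based internal, 400 nM free Ca2+, pH 7.2; NaCl-based external, pH 7.4). Sampled at 50 kHz, 2 kHz filter, low-pass 300 Hz; unitary current and conductance measured.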

In a further experiment the target is mTRPC6 mutant ^mF674A (Mus musculus, UniProt Q61143, F674A). Nature of the experiment: whole-cell patch-clamp, mTRPC6 mutant F674A. The following applies: saturated agonist. Type of experiment: cell-based. In short, it runs like this: as §1
For a further experiment, the target named is mTRPC6 mutant ^mW679A (Mus musculus, UniProt Q61143, W679A). The experiment can be described thus: whole-cell patch-clamp, mTRPC6 mutant W679A. Type of experiment: cell-based. The following applies: saturated agonist. In short, it runs like this:
as §1

Another experiment addresses mTRPC6 mutant ^mN701Q (Mus musculus, UniProt Q61143, N701Q). The experiment can be described thus: whole-cell patch-clamp, mTRPC6 mutant N701Q. In kind it is cell-based. In short, it runs like this: as §1
The next experiment concerns the target mTRPC6 mutant ^mK675R (Mus musculus, UniProt Q61143, K675R). Nature of the experiment: whole-cell patch-clamp, mTRPC6 mutant K675R. Type of experiment: cell-based. In short, it runs like this: as §1
A further experiment addresses mTRPC6 mutant ^mL684V (Mus musculus, UniProt Q61143, L684V). The experiment can be described thus: whole-cell patch-clamp, mTRPC6 mutant L684V. In kind it is cell-based. The following applies: ^mL684V (S3 pocket). In short, it runs like this: as §1
A further experiment deals with hTRPC6 mutant ^hY705W (Homo sapiens, UniProt Q9Y210, Y705W). Nature of the experiment: whole-cell patch-clamp, hTRPC6 mutant Y705W. In kind it is cell-based.
Another experiment deals with mTRPC6^W679F (Mus musculus, UniProt Q61143, W679F). Nature of the experiment: single-channel outside-out recording, mTRPC6 W679F. Type of experiment: cell-based. The conditions noted are these: 100 μM agonist, −60 mV. In short, it runs like this:
as §2

Sequence of mTRPC6 mutant ^mN701Q (Q61143 whole entry N701Q): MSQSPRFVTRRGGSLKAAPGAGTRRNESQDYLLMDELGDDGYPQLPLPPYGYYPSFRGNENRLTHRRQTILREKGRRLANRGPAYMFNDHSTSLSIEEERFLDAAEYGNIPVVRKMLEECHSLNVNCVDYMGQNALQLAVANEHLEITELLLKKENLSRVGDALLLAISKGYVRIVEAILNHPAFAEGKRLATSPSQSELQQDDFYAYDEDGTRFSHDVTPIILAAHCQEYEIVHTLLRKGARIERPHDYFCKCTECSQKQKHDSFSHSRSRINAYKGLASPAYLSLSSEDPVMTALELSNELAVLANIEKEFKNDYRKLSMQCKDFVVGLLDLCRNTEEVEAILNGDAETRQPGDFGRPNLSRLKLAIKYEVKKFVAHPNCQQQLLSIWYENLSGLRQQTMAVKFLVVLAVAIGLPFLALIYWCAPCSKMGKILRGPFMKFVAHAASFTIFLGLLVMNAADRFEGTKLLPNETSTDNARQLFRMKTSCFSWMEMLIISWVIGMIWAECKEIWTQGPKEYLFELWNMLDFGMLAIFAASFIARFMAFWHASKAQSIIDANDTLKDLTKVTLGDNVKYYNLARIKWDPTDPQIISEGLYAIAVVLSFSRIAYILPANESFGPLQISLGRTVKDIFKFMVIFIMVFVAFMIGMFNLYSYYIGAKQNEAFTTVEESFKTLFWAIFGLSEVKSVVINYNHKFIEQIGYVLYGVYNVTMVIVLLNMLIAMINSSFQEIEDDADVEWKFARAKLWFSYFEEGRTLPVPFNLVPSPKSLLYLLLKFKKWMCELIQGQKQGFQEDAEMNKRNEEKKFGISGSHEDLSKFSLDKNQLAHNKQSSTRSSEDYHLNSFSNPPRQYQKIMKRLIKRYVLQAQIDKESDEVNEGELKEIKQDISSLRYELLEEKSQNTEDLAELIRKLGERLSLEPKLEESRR
Sequence of mTRPC6 mutant ^mK675R (Q61143 whole entry K675R): as the sequence (Q61143 whole entry N701Q) above, with K675R, Q701N counted along it
Sequence of mTRPC6 mutant ^mF674A (Q61143 whole entry F674A): as the sequence (Q61143 whole entry N701Q) above, with F674A, Q701N counted along it
Sequence of mTRPC6^W679F (Q61143 whole entry W679F): as the sequence (Q61143 whole entry N701Q) above, with W679F, Q701N counted along it
Sequence of mTRPC6 mutant ^mY704A (Q61143 whole entry Y704A): as the sequence (Q61143 whole entry N701Q) above, with Q701N, Y704A counted along it
Sequence of mTRPC6 mutant ^mL684V (Q61143 whole entry L684V): as the sequence (Q61143 whole entry N701Q) above, with L684V, Q701N counted along it
Sequence of hTRPC6 mutant ^hK676R (Q9Y210 whole entry K676R): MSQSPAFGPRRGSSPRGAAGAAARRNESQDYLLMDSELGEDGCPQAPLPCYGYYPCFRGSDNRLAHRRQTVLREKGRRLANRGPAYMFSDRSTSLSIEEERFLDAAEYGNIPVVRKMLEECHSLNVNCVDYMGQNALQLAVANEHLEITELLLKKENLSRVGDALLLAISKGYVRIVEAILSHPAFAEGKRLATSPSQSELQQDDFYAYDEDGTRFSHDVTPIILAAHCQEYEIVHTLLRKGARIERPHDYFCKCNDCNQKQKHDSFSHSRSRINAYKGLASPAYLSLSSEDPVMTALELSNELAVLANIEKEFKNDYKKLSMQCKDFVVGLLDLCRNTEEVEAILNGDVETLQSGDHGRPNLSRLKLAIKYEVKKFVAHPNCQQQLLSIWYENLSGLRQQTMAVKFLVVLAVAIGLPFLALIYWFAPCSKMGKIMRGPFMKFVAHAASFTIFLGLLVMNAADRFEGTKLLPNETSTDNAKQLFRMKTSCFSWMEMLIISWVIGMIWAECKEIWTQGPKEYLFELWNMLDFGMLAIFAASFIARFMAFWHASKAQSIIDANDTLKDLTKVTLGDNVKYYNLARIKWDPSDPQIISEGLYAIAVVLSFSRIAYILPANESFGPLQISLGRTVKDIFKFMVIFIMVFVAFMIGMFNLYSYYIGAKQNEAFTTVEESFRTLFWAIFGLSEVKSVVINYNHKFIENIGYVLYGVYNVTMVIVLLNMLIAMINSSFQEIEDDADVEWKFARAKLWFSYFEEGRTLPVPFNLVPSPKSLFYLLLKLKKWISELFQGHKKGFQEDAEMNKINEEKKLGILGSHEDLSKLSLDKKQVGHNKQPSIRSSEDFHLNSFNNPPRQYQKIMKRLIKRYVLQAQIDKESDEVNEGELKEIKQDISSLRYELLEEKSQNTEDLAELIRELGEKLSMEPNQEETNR
Sequence of mTRPC6 mutant ^mW679A (Q61143 whole entry W679A): as the sequence (Q61143 whole entry N701Q) above, with W679A, Q701N counted along it
Sequence of hTRPC6 mutant ^hY705W (Q9Y210 whole entry Y705W): as the sequence (Q9Y210 whole entry K676R) above, with R676K, Y705W counted along it
Sequence of mTRPC6 mutant ^mS685T (Q61143 whole entry S685T): as the sequence (Q61143 whole entry N701Q) above, with S685T, Q701N counted along it
Sequence of mTRPC6^N701Q (Q61143 whole entry N701Q): as the sequence (Q61143 whole entry N701Q) above
Sequence of mTRPC6 mutant ^mN701A (Q61143 whole entry N701A): as the sequence (Q61143 whole entry N701Q) above, with Q701A counted along it
Sequence of hTRPC6 mutant ^hE673D (Q9Y210 whole entry E673D): as the sequence (Q9Y210 whole entry K676R) above, with E673D, R676K counted along it

Consider `CCOC(=O)N1CCC(c2cc(O)n3nc(C)c(-c4ccc(F)cc4)c3n2)CC1` [M085, Ethyl 4-(3-(4-fluorophenyl)-7-hydroxy-2-methylpyrazolo[1,5-a]pyrimidin-5-yl)piperidine-1-carboxylate], for which the entries for the “ratio of M085 activation current I10 μM/I5 μM” value in the experiment with mTRPC6 mutant ^mV687L, at mTRPC6 mutant ^mE671C (^mE671C (S2 pocket)) and in the experiment with mTRPC6 mutant ^mR463K were 1.13 ± 0.26, 4.16 ± 0.87 and 1.54 ± 0.17, respectively. Besides, the agonistic effect entry at mTRPC6 mutant ^mS685T and on mTRPC6 mutant ^mL684V was “loss of agonistic effect” in each case. In addition, the agonist-induced current entry at mTRPC6 mutant ^mN701A, at mTRPC6 mutant ^mY704A, on mTRPC6 mutant ^mF674A and on mTRPC6 mutant ^mW679A was “disappearance” in each case. In addition, the EC50 at mTRPC6 mutant ^mE671C was determined as 23.3 ± 6.86 µM; on hTRPC6 mutant ^hK676R, 44 ± 5.75 µM; on hTRPC6 mutant ^hE673D, 22.1 ± 5.46 µM; on mTRPC6 mutant ^mN701Q, 55.7 ± 15.2 µM; on mTRPC6 mutant ^mK675R, 6.9 ± 2.36 µM; at hTRPC6 mutant ^hY705W, 35.3 ± 6.15 µM. In addition, the “Imax (maximal current density)” value is given as 24.09 ± 4.53 pA/pF on mTRPC6 mutant ^mE671C (^mE671C, 100 μM agonist); 2.11 ± 1.04 pA/pF at mTRPC6 mutant ^mN701Q (^mN701Q, 100 μM agonist); 8.26 ± 0.62 pA/pF on mTRPC6 mutant ^mK675R (^mK675R, 100 μM agonist). For the same compound, the “agonist-mediated activation after DTNB treatment” value at mTRPC6 mutant ^mE671C (mTRPC6^E671C, DTNB 2 mM) is given as “completely inhibited”. For the same compound, the “agonist current after DTT removal of TNB moiety” value on mTRPC6 mutant ^mE671C (mTRPC6^E671C, after DTNB then DTT 10 mM) is “partially “recovered””. For the same compound, the unit current result on mTRPC6^N701Q was “about 1.1 pA”; on mTRPC6^W679F it was “did not record unit currents”.
